Assay outcomes deposited in PubChem BioAssay by several laboratories.
PTPN22 act = activators of human LYP (PTPN22) phosphatase | Q9Y2R2 | activation, % at 2 µM | recombinant LYP, DiFMUP fluorescence; 0 = plate median, 100 = signal doubled | 0.11% of 96,000 active | AID 697;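 active means activation at 2 µM above a set limit, the mean plus 5 SD, cut at about 37% in these data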
HIV Rev-RRE inh = disrupts HIV-1 Rev binding to RRE RNA; P05866; Rev peptide-RRE RNA binding, FRET; inhibition, % at 8 µM; 0.79% of 97,000 active; AID 704;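 active means inhibition above the screen-wide mean plus 3 SD, cut at about 35% in these data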
Target sequence (P05866 whole entry, looked up): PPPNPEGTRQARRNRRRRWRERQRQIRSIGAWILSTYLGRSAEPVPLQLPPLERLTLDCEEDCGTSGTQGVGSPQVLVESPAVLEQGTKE
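Test system – labelled RRE RNA duplex and labelled Rev peptide · Signal – fluorescein-to-Cy5 FRET, 480 nm excitation · Evaluation – % inhibition of FRET ratio versus controls · Benchmarks – DMSO low control, neomycin B high control · Incubation – 5 min RNA-compound premix plus 15 min binding step, 25 °C · Medium – HEPES pH 7.5 salt buffer with EDTA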
PLK1 kinase inh = PLK1 (human) kinase inhibition; P53350; recombinant PLK1 kinase, TR-FRET peptide phosphorylation; inhibition, % at 10 µM; 0.53% of 97,000 active;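 active means inhibition of 50% or more in the single-concentration screen; inactive means inhibition below 50%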
PLK1 PBD inh = inhibitors of human Plk1 polo box domain binding. inhibition, %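 (tested at about 20 µM)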. AID 693. P53350. 0.13% of 97,000 active. Plk1 PBD phosphopeptide binding, fluorescence polarization; in the data active means inhibition above about 34%, passing the limit was not always enough
LYP inh 2 = LYP (human) phosphatase inhibition. Q9Y2R2. 0.21% of 96,000 active. AID 640. recombinant LYP catalytic domain, DiFMUP fluorescence. inhibition, % at 2 µM;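 active means inhibition at 2 µM at or above a set limit, the screen mean plus 3 SD, cut at about 24% in these data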
EphB4 ephrin blk = EphB4-ephrin-B2 interaction antagonism; P54760; 0.15% of 97,000 active; AID 720; EphB4 LBD / TNYL-RAW-Alexa532 peptide, fluorescence polarization; inhibition, % at 7 µM;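 active means inhibition above the screen-wide mean inhibition plus 3 SD, cut at about 15% in these data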
A number is an active result; - = inactive; . = not tested or not shown; [ ] = another dose, or the depositor's remark. In the library only some 2% were active in any assay of this set; here they are far more common.

SMILES | PTPN22 act | HIV Rev-RRE inh | PLK1 kinase inh | PLK1 PBD inh | LYP inh 2 | EphB4 ephrin blk
CCCCSc1nnc(-c2cc(Br)ccc2N)c(=O)[nH]1 | - | - | - | - | - | -
CC1CCc2c(sc(NC(=O)c3ccc(Cn4cc([N+](=O)[O-])cn4)o3)c2C#N)C1 (stereo not given) | - | - | - | - | 25 | -
CCOC(=O)CN1C=C(c2ccc3ccccc3n2)C(C[N+](=O)[O-])c2ccccc21 (stereo not given) | - | 94[fluorescence artefact?] | - | - | - | -
O=C(Nc1ccccc1Cl)c1ccc(S(=O)(=O)N2CCOCC2)cc1 | . | - | 68.3 | - | . | -
CCCCNC(=O)CC(C(=O)N1CCc2ccccc21)n1ccnc1 (stereo not given) | - | - | - | - | - | -
O=C(NNC(=O)C(c1ccccc1)c1ccccc1)c1cccs1 | - | - | - | - | - | -
COc1ccccc1N=c1sc2ccccc2n1C | - | - | - | - | - | -
O=C1N/C(=C\c2ccc(N3CCOCC3)c(F)c2)C(=O)N1Cc1ccccc1 | - | - | - | - | - | -
CCOC(=O)CC1=C(C(=O)OCC)C(c2ccc(C)o2)C(C#N)=C(N)O1 (stereo not given) | - | - | - | - | - | -
COc1ccc(CCNC(=O)COc2ccc(S(=O)(=O)NC3CCCCC3)cc2Cl)cc1 | - | - | - | - | - | -
O=C(C1CCN(S(=O)(=O)c2ccccc2)CC1)N1CCOCC1 | - | - | - | - | - | -
O=C1c2ccccc2C(=O)N1CCCc1nc2ccccc2c(=O)n1-c1cccnc1 | - | - | - | - | - | -
Cc1nnc(NC(=O)c2cccc(S(=O)(=O)N3CCc4ccccc43)c2)s1 | - | - | - | - | - | -
Cc1cc(C)c(NC(=O)C(C)c2cccc(C(=O)c3ccccc3)c2)c(C)c1 (stereo not given) | - | - | - | - | - | -
Nc1[nH]c(=S)[nH]c(=O)c1-c1ccccc1 | - | 139[fluorescence artefact?] | - | - | - | -
COc1ccc2[nH]c(=O)c(CN(C3CCCCC3)C(c3nnnn3Cc3ccco3)C(C)C)cc2c1 (stereo not given) | - | 43.0 | - | - | - | -
CCOC(=O)N1CCN(Cc2nc3c(c(=O)n(C)c(=O)n3C)n2CCCc2ccccc2)CC1 | - | - | - | - | - | -
Cc1cc2c(=O)[nH]cnc2s1 | - | - | - | - | - | -
CCCC(=O)N1CCN(c2ccc(NC(=S)NC(=O)CC)cc2)CC1 | - | - | - | - | - | -
CN1CC=C2C(C#N)=C(N)C(C#N)(C#N)[C@H](c3ccoc3)[C@H]2C1 | - | 42 | - | - | - | -
CC1CCCC(NC(=O)COC(=O)CCC2CCCC2)C1C (stereo not given) | - | - | - | - | - | -
Cc1ccc(OCCSc2ncnc3nc[nH]c23)cc1 | - | - | 56 | - | - | -
CCNc1cc2oc(=O)c(CN3CCOCC3)c(C)c2cc1C | - | 79.2 | - | - | - | -
Cc1ccc(C(=O)NCCn2cc(SCC(=O)Nc3nnc(C)s3)c3ccccc32)cc1 | . | - | 62.3 | - | . | -
CC[n+]1c(/C=C/C=C/N(C(C)=O)c2ccccc2)sc2ccccc21 | - | 129.4[fluorescence artefact?] | - | - | - | -
SMILES | PTPN22 act | HIV Rev-RRE inh | PLK1 kinase inh | PLK1 PBD inh | LYP inh 2 | EphB4 ephrin blk
CCCCCCc1cc2cc(C(N)=O)c(=N)oc2cc1O | - | 87[fluorescence artefact?] | - | - | - | -
COc1cc2c(cc1OC)CN(CC(=O)Nc1ccccc1C#N)CC2 | - | - | - | - | - | -
CCN(CC)c1ccc2cc(C=O)c(=O)oc2c1 | - | 140[fluorescence artefact?] | - | - | - | -
Cn1nc(SCC(=O)O)sc1=S | - | 140[fluorescence artefact?] | - | - | - | -
O=C(COC(=O)[C@H](Cc1ccccc1)NC(=O)c1ccco1)NC(c1ccccc1)c1ccccc1 | - | - | - | - | - | -
COc1ccc(CCNC(=O)Cc2ccc(OCc3ccccc3)c(OC)c2[N+](=O)[O-])cc1OCc1ccccc1 | - | - | - | - | - | -
CCN(CC)c1ccc(/C=N/N2CCOCC2)cc1 | - | - | - | - | - | -
CC(C)c1ccc(/C=C2\CC/C(=C\C=N\N(C)C)C2=O)cc1 | - | 46 | - | - | - | -
COc1ccc(N=Nc2nc3ccc(Br)cc3n2C)cc1 | - | 101[fluorescence artefact?] | - | - | - | -
Cc1nc2cc(C(=O)O)ccc2n1-c1ccccc1 | . | - | 69 | - | . | -
Cn1/c(=N/N=C/c2ccc([N+](=O)[O-])cc2)sc2ccccc21 | - | 58.4 | - | - | - | -
N#CC1=C(N)SC(N)=C(C#N)C1c1ccnc2ccccc12 | - | 60 | - | - | - | -
CC1=C(C(=O)OC(C)C)C(c2ccncc2)n2ncnc2N1 (stereo not given) | - | - | - | - | - | -
O=C(Nc1ccccc1Cl)ON=C1c2ccccc2-c2ccccc21 | - | - | - | - | - | -
COCC(=O)Nc1nc2n(n1)C(c1ccc(Cl)cc1)CC(c1ccc(OC)cc1)N2 (stereo not given) | - | 36 | - | - | - | -
N#CC1=C(N)C(C#N)(C#N)C(c2cccnc2)C2CN(C(=O)OCc3ccccc3)CC=C12 (stereo not given) | - | - | - | - | - | -
COc1ccc(C(=O)N/N=C2/SCC(=O)N2Cc2ccc3c(c2)OCO3)cc1OC | - | - | - | - | - | 16
Nc1c(C(=O)Nc2ccc(F)cc2)sc2nc(-c3ccco3)ccc12 | - | 46.5 | - | - | - | -
COc1ccc(CNCC(O)(c2ccc(Cl)cc2)c2ccc(Cl)cc2)cc1OC | - | 63 | - | - | - | -
COc1cccc(NC(=O)N(C2CCCCC2)C(C)c2cccs2)c1 (stereo not given) | - | - | - | - | - | -
Cc1ccccc1OCCCn1c(=O)sc2ccccc21 | - | - | - | - | - | -
CCN1CC=C2C(C#N)=C(N)C(C#N)(C#N)C(CCc3ccccc3)C2C1 (stereo not given) | - | 86[fluorescence artefact?] | - | - | - | -
CC1(C)Cc2c(c(N3CCOCC3)nc3sc(-c4ccc(C(=O)O)o4)c(N)c23)CO1 | - | 40 | - | - | - | -
O=C(NCCN1C(=O)C2C3C=CC(C3)C2C1=O)Nc1ccccc1 (stereo not given) | . | - | 67.2 | - | . | -
COC(=O)c1ccc(NCCc2csc(-c3ccc(C)cc3)n2)c([N+](=O)[O-])c1 | - | - | - | - | - | -
Cc1cccc(N2C(=O)c3cccc4c(N(C)CCO)ccc(c34)C2=O)c1 | - | 129[fluorescence artefact?] | - | - | - | -
CCC(C)n1c(C)nc2c(c1=O)c1nc3ccccc3nc1n2CCC1=CCCCC1 (stereo not given) | - | - | - | - | 25 | -
CCOc1ccc(C(CCc2ccccc2)NC(=O)c2ccccc2F)cc1OCC (stereo not given) | - | - | - | - | - | 18.4
